Assay [1] addresses recombinant KEAP1-Kelch domain (Homo sapiens, UniProt Q14145). The assay is described as follows: biochemical. Format: binding. The following applies: for reduction in KEAP1 binding affinity compared to inhibitor 2: HTRF biochemical assay. Background: TR-FRET usually uses a lanthanide donor and a delayed reading to cut background.
The target of assay [2] is KEAP1 in HEK293T cells (Homo sapiens, UniProt Q14145). The assay is described as follows: KEAP1 degradation in HEK293T cells. It is filed as cell-based. The following applies: HEK293T cells; for KEAP1 degradation / expression: 48 h; for KEAP1 degradation efficiency: three lower concentrations, 5 and 24 h.
KEAP1 in HEK293T cells, sequence (Q14145 whole entry): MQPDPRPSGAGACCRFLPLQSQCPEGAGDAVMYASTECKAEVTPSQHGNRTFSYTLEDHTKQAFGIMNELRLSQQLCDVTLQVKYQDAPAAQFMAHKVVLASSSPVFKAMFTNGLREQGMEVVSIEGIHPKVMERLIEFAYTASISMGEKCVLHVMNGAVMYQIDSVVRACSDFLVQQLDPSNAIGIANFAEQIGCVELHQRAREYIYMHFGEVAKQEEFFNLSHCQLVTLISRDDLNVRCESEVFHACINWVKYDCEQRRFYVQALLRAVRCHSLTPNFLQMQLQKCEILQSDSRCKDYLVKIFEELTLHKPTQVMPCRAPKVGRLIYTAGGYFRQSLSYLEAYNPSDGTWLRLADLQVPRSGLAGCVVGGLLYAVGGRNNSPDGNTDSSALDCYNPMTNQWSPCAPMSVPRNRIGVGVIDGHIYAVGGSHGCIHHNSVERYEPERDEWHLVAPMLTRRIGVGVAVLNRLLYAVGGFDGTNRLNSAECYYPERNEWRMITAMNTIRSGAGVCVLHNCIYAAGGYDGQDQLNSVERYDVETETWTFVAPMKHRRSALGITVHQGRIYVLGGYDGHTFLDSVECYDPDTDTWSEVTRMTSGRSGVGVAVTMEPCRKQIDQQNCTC
Assay [3] concerns the target KEAP1 in HCA7 cells (Homo sapiens, UniProt Q14145). The assay is described as follows: KEAP1 degradation in HCA7 cells. Format: cell-based. To be noted: 48 h. The essentials:
(§1)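 HEK293T, HCA7 and A549 cells were grown in DMEM with 10% FBS and pen/strep; BEAS-2B in LHC-9 with pen/strep; all at 37 °C, 10% CO₂. Cells were exposed to test compound for 48 h, lysed, run on 4–12% SDS-PAGE and transferred to nitrocellulose. Blocking was 5% skim milk for 1 h at RT. Probes were anti-KEAP1, CRBN, NQO1 or HO-1, with HRP anti-β-actin loading control and HRP secondaries. Blots represent 3 independent experiments.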

Assay [4] concerns NRF2 downstream targets, NQO1 and HO-1. The assay is described as follows: NQO1 and HO-1 protein levels in HEK293T and HCA7 cell lines. Format: cell-based. To be noted: 48 h. The essentials: as §1

recombinant KEAP1-Kelch domain, sequence (Q14145 312-624): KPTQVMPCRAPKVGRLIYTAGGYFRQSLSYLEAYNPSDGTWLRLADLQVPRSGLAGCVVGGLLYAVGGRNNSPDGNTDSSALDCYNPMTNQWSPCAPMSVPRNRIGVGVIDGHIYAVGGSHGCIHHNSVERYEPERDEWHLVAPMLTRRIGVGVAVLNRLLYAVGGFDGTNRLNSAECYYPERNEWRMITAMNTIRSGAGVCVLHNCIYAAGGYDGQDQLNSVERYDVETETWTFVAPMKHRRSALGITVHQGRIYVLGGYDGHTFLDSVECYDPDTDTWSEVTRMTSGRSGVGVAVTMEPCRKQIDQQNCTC
KEAP1 in HCA7 cells, sequence (Q14145 whole entry): as the sequence (Q14145 whole entry) above

One may read the IC50 as the concentration needed to halve the response being measured. Regarding `Cc1ccc(C(CC(=O)O)c2cc(OCCCNC(=O)COc3cccc4c3C(=O)N(C3CCC(=O)NC3=O)C4=O)c3c(c2)nnn3C)cc1CN1C[C@@H](C)Oc2ccccc2S1(=O)=O` (stereo partly drawn) [Compound 7, 3-(7-(3-(2-((2-(2,6-Dioxopiperidin-3-yl)-1,3-dioxoisoindolin-4-yl)oxy)acetamido)propoxy)-1-methyl-1H-benzo[d][1,2,3]triazol-5-yl)-3-(4-methyl-3-(((R)-4-methyl-1,1-dioxido-3,4-dihydro-2H-benzo[b][1,4,5]oxathiazepin-2-yl)methyl)phenyl)propanoic acid], the IC50 in assay [1] was 143 nM.

Regarding `Cc1ccc(C(CC(=O)O)c2cc(OCCCCCNC(=O)COc3cccc4c3C(=O)N(C3CCC(=O)NC3=O)C4=O)c3c(c2)nnn3C)cc1CN1C[C@@H](C)Oc2ccccc2S1(=O)=O` (stereo partly drawn) [Compound 9, 3-(7-((5-(2-((2-(2,6-Dioxopiperidin-3-yl)-1,3-dioxoisoindolin-4-yl)oxy)acetamido)pentyl)oxy)-1-methyl-1H-benzo[d][1,2,3]triazol-5-yl)-3-(4-methyl-3-(((R)-4-methyl-1,1-dioxido-3,4-dihydro-2H-benzo[b][1,4,5]oxathiazepin-2-yl)methyl)phenyl)propanoic acid], the IC50 in assay [1] was 86 nM.

As to `Cc1ccc(C(CC(=O)O)c2cc(OCCNc3cccc4c3C(=O)N(C3CCC(=O)NC3=O)C4=O)c3c(c2)nnn3C)cc1CN1C[C@@H](C)Oc2ccccc2S1(=O)=O` (stereo partly drawn) [Compound 3, 3-(7-(2-((2-(2,6-Dioxopiperidin-3-yl)-1,3-dioxoisoindolin-4-yl)amino)ethoxy)-1-methyl-1H-benzo[d][1,2,3]triazol-5-yl)-3-(4-methyl-3-(((R)-4-methyl-1,1-dioxido-3,4-dihydro-2H-benzo[b][1,4,5]oxathiazepin-2-yl)methyl)phenyl)propanoic acid], in assay [1], the IC50 was found to be 150 nM.

For `Cc1ccc(C(CC(=O)O)c2cc(OCCOCCOCCNC(=O)COc3cccc4c3C(=O)N(C3CCC(=O)NC3=O)C4=O)c3c(c2)nnn3C)cc1CN1C[C@@H](C)Oc2ccccc2S1(=O)=O` (stereo partly drawn) [Compound 12, 3-(7-(2-(2-(2-(2-((2-(2,6-Dioxopiperidin-3-yl)-1,3-dioxoisoindolin-4-yl)oxy)acetamido)ethoxy)ethoxy)ethoxy)-1-methyl-1H-benzo[d][1,2,3]triazol-5-yl)-3-(4-methyl-3-(((R)-4-methyl-1,1-dioxido-3,4-dihydro-2H-benzo[b][1,4,5]oxathiazepin-2-yl)methyl)phenyl)propanoic acid], in assay [1], the half-maximal inhibitory concentration (IC50) came out at 563 nM and the “reduction in KEAP1 binding affinity compared to inhibitor 2” value (from here on “reduction … to inhibitor 2”) is given as “greater than 3 fold”.

With `COc1cc(C(CC(=O)OC(C)(C)C)c2ccc(C)c(CN3C[C@@H](C)Oc4ccccc4S3(=O)=O)c2)cc2nnn(C)c12` (stereo partly drawn) [Compound 17, tert-Butyl 3-(7-methoxy-1-methyl-1H-benzo[d][1,2,3]triazol-5-yl)-3-(4-methyl-3-(((R)-4-methyl-1,1-dioxido-3,4-dihydro-2H-benzo[b][1,4,5]oxathiazepin-2-yl)methyl)phenyl)propanoate], the “KEAP1 degradation / expression” value in assay [2] was “no impact”. Besides, the “KEAP1 degradation / expression” value in assay [3] is recorded as “no impact”. Further, in assay [4], the HO-1 protein expression result is listed as “no impact” and the NQO1 protein expression entry is “no impact”.

On to `Cc1ccc(C(CC(=O)O)c2cc(OCCOCCOCCNc3cccc4c3C(=O)N(C3CCC(=O)NC3=O)C4=O)c3c(c2)nnn3C)cc1CN1C[C@@H](C)Oc2ccccc2S1(=O)=O` (stereo partly drawn) [Compound 11, 3-(7-(2-(2-(2-((2-(2,6-Dioxopiperidin-3-yl)-1,3-dioxoisoindolin-4-yl)amino)ethoxy)ethoxy)ethoxy)-1-methyl-1H-benzo[d][1,2,3]triazol-5-yl)-3-(4-methyl-3-(((R)-4-methyl-1,1-dioxido-3,4-dihydro-2H-benzo[b][1,4,5]oxathiazepin-2-yl)methyl)phenyl)propanoic acid], for which, in assay [1], the IC50 stood at 120 nM.

For `Cc1ccc(C(CC(=O)O)c2cc(OCCNC(=O)COc3cccc4c3C(=O)N(C3CCC(=O)NC3=O)C4=O)c3c(c2)nnn3C)cc1CN1C[C@@H](C)Oc2ccccc2S1(=O)=O` (stereo partly drawn) [Compound 6, 3-(7-(2-(2-((2-(2,6-Dioxopiperidin-3-yl)-1,3-dioxoisoindolin-4-yl)oxy)acetamido)ethoxy)-1-methyl-1H-benzo[d][1,2,3]triazol-5-yl)-3-(4-methyl-3-(((R)-4-methyl-1,1-dioxido-3,4-dihydro-2H-benzo[b][1,4,5]oxathiazepin-2-yl)methyl)phenyl)propanoic acid], the IC50 in assay [1] turned out to be 147 nM.

As to `Cc1ccc(C(CC(=O)OC(C)(C)C)c2cc(OCCCCCCCNc3cccc4c3C(=O)N(C3CCC(=O)NC3=O)C4=O)c3c(c2)nnn3C)cc1CN1C[C@@H](C)Oc2ccccc2S1(=O)=O` (stereo partly drawn) [Compound 16, tert-Butyl 3-(7-((7-((2-(2,6-Dioxopiperidin-3-yl)-1,3-dioxoisoindolin-4-yl)amino)heptyl)oxy)-1-methyl-1H-benzo[d][1,2,3]triazol-5-yl)-3-(4-methyl-3-(((R)-4-methyl-1,1-dioxido-3,4-dihydro-2H-benzo[b][1,4,5]oxathiazepin-2-yl)methyl)phenyl)propanoate], the “KEAP1 degradation / expression” value in assay [2] and in assay [3] was “no impact” each time. For the same compound, in assay [4], the HO-1 protein expression entry is recorded as “no impact”. Besides, the NQO1 protein expression entry in assay [4] was “no impact”.

In the case of `Cc1ccc(C(CC(=O)O)c2cc(OCCCCCCCNc3cccc4c3C(=O)N(C3CCC(=O)N(C)C3=O)C4=O)c3c(c2)nnn3C)cc1CN1C[C@@H](C)Oc2ccccc2S1(=O)=O` (stereo partly drawn) [Compound 15, 3-(4-Methyl-3-(((R)-4-methyl-1,1-dioxido-3,4-dihydro-2H-benzo[b][1,4,5]oxathiazepin-2-yl)methyl)phenyl)-3-(1-methyl-7-((7-((2-(1-methyl-2,6-dioxopiperidin-3-yl)-1,3-dioxoisoindolin-4-yl)amino)heptyl)oxy)-1H-benzo[d][1,2,3]triazol-5-yl)propanoic acid], in assay [4], the HO-1 protein expression entry was “but not HO-1” and the NQO1 protein expression entry is recorded as “upregulated”.

On to `Cc1ccc(C(CC(=O)O)c2cc(OCCCCCCNC(=O)COc3cccc4c3C(=O)N(C3CCC(=O)NC3=O)C4=O)c3c(c2)nnn3C)cc1CN1C[C@@H](C)Oc2ccccc2S1(=O)=O` (stereo partly drawn) [Compound 10, 3-(7-((6-(2-((2-(2,6-Dioxopiperidin-3-yl)-1,3-dioxoisoindolin-4-yl)oxy)acetamido)hexyl)oxy)-1-methyl-1H-benzo[d][1,2,3]triazol-5-yl)-3-(4-methyl-3-(((R)-4-methyl-1,1-dioxido-3,4-dihydro-2H-benzo[b][1,4,5]oxathiazepin-2-yl)methyl)phenyl)propanoic acid], for which the IC50 in assay [1] was 127 nM. Besides, the KEAP1 degradation efficiency entry in assay [2] is listed as “most efficient at degrading KEAP1”.

As to `C[S+]([O-])CCCCN=C=S` (stereo not drawn) [sulforaphane, reference compound], in assay [4], the HO-1 protein expression entry was “but not HO-1” and the NQO1 protein expression result is given as “upregulated”.

Regarding `Cc1ccc(C(CC(=O)O)c2cc(OCCCNc3cccc4c3C(=O)N(C3CCC(=O)NC3=O)C4=O)c3c(c2)nnn3C)cc1CN1C[C@@H](C)Oc2ccccc2S1(=O)=O` (stereo partly drawn) [Compound 4, 3-(7-(3-((2-(2,6-Dioxopiperidin-3-yl)-1,3-dioxoisoindolin-4-yl)amino)propoxy)-1-methyl-1H-benzo[d][1,2,3]triazol-5-yl)-3-(4-methyl-3-(((R)-4-methyl-1,1-dioxido-3,4-dihydro-2H-benzo[b][1,4,5]oxathiazepin-2-yl)methyl)phenyl)propanoic acid], in assay [1], the IC50 was found to be 267 nM and the “reduction … to inhibitor 2” value is recorded as “greater than 3 fold”.

On to `Cc1ccc(C(CC(=O)O)c2cc(OC(=O)CCCOc3cccc4c3C(=O)N(C3CCC(=O)NC3=O)C4=O)c3c(c2)nnn3C)cc1CN1C[C@@H](C)Oc2ccccc2S1(=O)=O` (stereo partly drawn) [Compound 5, 3-(7-((4-((2-(2,6-Dioxopiperidin-3-yl)-1,3-dioxoisoindolin-4-yl)oxy)butanoyl)oxy)-1-methyl-1H-benzo[d][1,2,3]triazol-5-yl)-3-(4-methyl-3-(((R)-4-methyl-1,1-dioxido-3,4-dihydro-2H-benzo[b][1,4,5]oxathiazepin-2-yl)methyl)phenyl)propanoic acid], for which the “reduction … to inhibitor 2” value in assay [1] is given as “greater than 3 fold”.

With `Cc1ccc(C(CC(=O)O)c2cc(OCCCCNC(=O)COc3cccc4c3C(=O)N(C3CCC(=O)NC3=O)C4=O)c3c(c2)nnn3C)cc1CN1C[C@@H](C)Oc2ccccc2S1(=O)=O` (stereo partly drawn) [Compound 8, 3-(7-(4-(2-((2-(2,6-Dioxopiperidin-3-yl)-1,3-dioxoisoindolin-4-yl)oxy)acetamido)butoxy)-1-methyl-1H-benzo[d][1,2,3]triazol-5-yl)-3-(4-methyl-3-(((R)-4-methyl-1,1-dioxido-3,4-dihydro-2H-benzo[b][1,4,5]oxathiazepin-2-yl)methyl)phenyl)propanoic acid], the IC50 in assay [1] was 66 nM. For the same compound, the “KEAP1 degradation at longer time points” value in assay [2] (48 h and 72 h, comparison of 8 and 14) is “less effective at longer time points of 48 h and 72 h”. Also, the KEAP1 degradation efficiency result in assay [2] was “most efficient at degrading KEAP1”.
